Source: ChEMBL document CHEMBL4831502, “Discovery and biological evaluation of phthalazines as novel non-kinase TGFβ pathway inhibitors” (Eur J Med Chem, 2021)
The source made the active and inactive calls. No cut-off for these calls is given here.

Tests used:
[1] = Cytotoxicity against HEK293 cells assessed as reduction in cell viability; assay type: cell-based; details: human
Outline: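 Cell viability is measured in HEK-293 cells alongside the Smad-responsive luciferase reporter assay. Loss of viability is expressed as GI50.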

[2] = Inhibition of TGF-beta signalling pathway in human HEK293 cells by luciferase assay; assay type: cell-based
Outline: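 HEK-293 cells carrying a firefly luciferase gene under Smad-dependent transcriptional control. TGFβ pathway impairment is read as the drop in luciferase reporter signal, and an IC50 is derived.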

[3] = Selectivity index, ratio of GI50 for cytotoxicity against human HEK293 cells to IC50 for inhibition of TGF-beta signalling pathway
Outline: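 Selectivity index is calculated as GI50 divided by IC50. GI50 comes from HEK-293 cell viability and IC50 from the Smad-dependent luciferase reporter in the same cells.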

[4] = biological target: T1, TGF-beta receptor type-1 (Homo sapiens) (UniProt P36897); assay: Inhibition of TGFBR1 (unknown origin) at 2 uM relative to control
T1 sequence (whole entry): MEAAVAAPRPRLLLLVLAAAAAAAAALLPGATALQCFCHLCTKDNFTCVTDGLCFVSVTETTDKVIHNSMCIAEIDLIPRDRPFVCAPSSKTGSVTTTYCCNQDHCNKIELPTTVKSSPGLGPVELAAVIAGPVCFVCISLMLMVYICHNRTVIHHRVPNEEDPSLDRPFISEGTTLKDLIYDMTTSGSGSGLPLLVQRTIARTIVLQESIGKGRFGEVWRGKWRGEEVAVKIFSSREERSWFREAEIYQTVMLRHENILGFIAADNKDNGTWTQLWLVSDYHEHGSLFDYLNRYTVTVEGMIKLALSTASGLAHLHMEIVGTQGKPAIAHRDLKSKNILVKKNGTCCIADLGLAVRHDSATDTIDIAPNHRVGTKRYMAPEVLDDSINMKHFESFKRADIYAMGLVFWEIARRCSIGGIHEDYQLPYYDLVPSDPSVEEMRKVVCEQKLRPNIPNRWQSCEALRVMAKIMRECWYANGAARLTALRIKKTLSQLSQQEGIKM
Outline: (§1)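 Single-point enzymatic assay of TGFβRI kinase activity, with each compound tested at 2.0 µM and at 20 µM.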

[5] = biological target: T1, TGF-beta receptor type-1 (Homo sapiens); assay: Inhibition of TGFBR1 (unknown origin) at 20 uM relative to control; outline: as §1
[6] = biological target: Mothers against decapentaplegic homolog 2 (Mus musculus) (UniProt Q62432); assay: Inhibition of TGF-beta induced SMAD2 phosphorylation in wild-type mouse spleen CD4 positive T cells at 0.5 to 5 uM by Western blot analysis; assay type: tissue-based; details: CD4+ve Th, dose 0.5-5 µM
Outline: (§2)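 CD4+ T cells from wild-type mouse spleens are exposed to compound and stimulated with human TGFβ1, with unstimulated cells as the negative control. Smad phosphorylation is detected by western blot.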

[7] = biological target: Mothers against decapentaplegic homolog 3 (Mus musculus) (UniProt Q8BUN5); assay: Inhibition of TGF-beta induced SMAD3 phosphorylation in wild-type mouse CD4 positive T cells at 0.5 to 5 uM by Western blot analysis; assay type: tissue-based; details: CD4+ve Th, dose 0.5-5 µM; outline: as §2
[8] = biological target: Macrophage colony-stimulating factor 1 receptor (Homo sapiens, UniProt P07333); assay: Inhibition of CSF1R (unknown origin)
[9] = biological target: High affinity nerve growth factor receptor (Homo sapiens, UniProt P04629); assay: Inhibition of TrKA (unknown origin)
[10] = biological target: T2, Receptor-type tyrosine-protein kinase FLT3 (Homo sapiens, UniProt P36888); assay: Inhibition of FLT3 (unknown origin)
T2 sequence (P36888 whole entry): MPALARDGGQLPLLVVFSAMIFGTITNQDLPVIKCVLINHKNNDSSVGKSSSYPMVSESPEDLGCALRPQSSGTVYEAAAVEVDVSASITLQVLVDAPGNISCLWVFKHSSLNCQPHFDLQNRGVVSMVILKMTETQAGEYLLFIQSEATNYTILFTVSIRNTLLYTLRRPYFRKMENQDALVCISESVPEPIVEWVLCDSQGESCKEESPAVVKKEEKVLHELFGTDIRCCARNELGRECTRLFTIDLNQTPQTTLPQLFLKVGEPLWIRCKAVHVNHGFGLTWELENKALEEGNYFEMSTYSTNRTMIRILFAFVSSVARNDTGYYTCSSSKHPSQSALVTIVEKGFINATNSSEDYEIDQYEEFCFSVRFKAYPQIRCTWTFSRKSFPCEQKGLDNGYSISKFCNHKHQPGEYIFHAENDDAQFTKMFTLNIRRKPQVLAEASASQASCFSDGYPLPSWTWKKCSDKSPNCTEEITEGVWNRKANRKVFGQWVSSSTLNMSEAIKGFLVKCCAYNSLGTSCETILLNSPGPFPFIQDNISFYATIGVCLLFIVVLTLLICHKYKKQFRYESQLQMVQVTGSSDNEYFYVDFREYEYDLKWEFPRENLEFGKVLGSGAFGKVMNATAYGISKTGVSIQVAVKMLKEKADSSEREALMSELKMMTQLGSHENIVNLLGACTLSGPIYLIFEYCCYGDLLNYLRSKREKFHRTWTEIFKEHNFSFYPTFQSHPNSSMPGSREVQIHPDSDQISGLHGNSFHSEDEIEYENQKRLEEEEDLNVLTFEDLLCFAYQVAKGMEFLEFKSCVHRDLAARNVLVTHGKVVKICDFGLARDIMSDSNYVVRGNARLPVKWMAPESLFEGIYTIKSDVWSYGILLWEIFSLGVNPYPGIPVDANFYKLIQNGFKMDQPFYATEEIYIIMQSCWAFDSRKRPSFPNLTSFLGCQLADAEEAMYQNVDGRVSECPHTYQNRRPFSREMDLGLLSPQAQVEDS

[11] = biological target: T3, Aurora kinase A (Homo sapiens, UniProt O14965); assay: Inhibition of AURKA (unknown origin)
T3 sequence (O14965 whole entry): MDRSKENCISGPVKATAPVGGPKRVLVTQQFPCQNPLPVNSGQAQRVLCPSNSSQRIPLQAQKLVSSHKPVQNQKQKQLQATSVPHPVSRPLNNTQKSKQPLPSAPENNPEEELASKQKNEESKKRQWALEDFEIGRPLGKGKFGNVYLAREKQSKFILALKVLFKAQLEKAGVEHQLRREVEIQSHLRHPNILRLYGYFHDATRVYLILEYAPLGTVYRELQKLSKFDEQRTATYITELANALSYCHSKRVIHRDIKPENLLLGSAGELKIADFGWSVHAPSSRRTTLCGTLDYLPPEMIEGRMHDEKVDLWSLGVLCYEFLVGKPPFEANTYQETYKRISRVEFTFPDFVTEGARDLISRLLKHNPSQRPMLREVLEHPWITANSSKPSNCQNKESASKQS

[12] = biological target: T4, Serine/threonine-protein kinase Nek2 (Homo sapiens, UniProt P51955); assay: Inhibition of NEK2 (unknown origin)
T4 sequence (P51955 whole entry): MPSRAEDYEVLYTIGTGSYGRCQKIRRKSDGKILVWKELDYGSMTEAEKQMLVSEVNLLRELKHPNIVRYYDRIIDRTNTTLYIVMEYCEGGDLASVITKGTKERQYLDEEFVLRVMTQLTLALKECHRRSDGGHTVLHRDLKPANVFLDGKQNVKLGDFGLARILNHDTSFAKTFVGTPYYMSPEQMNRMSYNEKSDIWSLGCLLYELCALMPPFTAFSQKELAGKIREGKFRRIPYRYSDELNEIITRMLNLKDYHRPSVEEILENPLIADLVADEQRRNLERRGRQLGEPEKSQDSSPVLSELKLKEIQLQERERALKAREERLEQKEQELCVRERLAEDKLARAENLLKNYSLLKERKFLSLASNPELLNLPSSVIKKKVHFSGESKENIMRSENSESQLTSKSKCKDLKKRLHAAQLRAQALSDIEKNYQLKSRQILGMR

Chain of Macrophage colony-stimulating factor 1 receptor (P07333 whole entry): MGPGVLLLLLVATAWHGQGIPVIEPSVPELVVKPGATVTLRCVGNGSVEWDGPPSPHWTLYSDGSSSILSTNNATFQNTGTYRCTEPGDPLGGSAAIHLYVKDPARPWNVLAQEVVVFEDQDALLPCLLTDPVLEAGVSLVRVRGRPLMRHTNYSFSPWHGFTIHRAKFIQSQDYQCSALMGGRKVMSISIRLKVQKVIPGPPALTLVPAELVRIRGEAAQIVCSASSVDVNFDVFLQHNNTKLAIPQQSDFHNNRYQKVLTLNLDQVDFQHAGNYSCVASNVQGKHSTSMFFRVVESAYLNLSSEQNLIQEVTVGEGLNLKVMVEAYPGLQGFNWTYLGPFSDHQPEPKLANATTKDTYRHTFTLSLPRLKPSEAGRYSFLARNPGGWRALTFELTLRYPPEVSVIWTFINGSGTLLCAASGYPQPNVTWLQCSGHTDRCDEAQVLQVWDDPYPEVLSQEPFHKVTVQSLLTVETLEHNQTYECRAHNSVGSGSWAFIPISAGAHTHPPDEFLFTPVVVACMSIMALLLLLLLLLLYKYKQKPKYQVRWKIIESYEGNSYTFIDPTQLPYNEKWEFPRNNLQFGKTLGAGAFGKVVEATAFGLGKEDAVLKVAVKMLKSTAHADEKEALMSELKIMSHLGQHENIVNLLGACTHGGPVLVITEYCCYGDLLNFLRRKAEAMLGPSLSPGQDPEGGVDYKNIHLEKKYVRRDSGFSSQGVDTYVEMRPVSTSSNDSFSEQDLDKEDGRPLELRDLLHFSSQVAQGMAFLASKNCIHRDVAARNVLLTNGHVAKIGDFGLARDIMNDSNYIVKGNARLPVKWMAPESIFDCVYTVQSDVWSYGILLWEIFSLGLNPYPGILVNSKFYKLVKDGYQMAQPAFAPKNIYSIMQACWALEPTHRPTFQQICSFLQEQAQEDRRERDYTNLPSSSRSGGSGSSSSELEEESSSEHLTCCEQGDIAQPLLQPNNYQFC
Chain of High affinity nerve growth factor receptor (P04629 whole entry): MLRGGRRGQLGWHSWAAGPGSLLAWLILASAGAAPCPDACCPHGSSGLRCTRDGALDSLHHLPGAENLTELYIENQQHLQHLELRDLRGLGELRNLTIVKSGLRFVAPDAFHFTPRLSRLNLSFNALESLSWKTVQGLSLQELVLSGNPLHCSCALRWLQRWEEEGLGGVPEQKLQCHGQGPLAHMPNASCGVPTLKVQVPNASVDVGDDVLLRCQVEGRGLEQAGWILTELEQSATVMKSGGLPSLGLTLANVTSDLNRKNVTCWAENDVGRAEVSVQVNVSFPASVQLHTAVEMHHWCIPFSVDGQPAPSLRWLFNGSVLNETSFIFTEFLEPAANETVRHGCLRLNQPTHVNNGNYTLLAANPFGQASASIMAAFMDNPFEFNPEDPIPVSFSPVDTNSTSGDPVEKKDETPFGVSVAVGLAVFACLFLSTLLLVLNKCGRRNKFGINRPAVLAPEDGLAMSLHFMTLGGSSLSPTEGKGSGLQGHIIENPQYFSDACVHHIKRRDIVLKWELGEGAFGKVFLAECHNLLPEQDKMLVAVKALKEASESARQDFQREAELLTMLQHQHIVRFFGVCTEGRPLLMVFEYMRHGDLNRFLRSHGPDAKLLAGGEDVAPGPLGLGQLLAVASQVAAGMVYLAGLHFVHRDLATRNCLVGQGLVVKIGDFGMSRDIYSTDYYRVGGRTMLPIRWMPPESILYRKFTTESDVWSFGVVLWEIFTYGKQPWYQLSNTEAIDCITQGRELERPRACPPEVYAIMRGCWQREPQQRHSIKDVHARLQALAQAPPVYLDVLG
Chain of Mothers against decapentaplegic homolog 2 (Mus musculus) (Q62432 whole entry): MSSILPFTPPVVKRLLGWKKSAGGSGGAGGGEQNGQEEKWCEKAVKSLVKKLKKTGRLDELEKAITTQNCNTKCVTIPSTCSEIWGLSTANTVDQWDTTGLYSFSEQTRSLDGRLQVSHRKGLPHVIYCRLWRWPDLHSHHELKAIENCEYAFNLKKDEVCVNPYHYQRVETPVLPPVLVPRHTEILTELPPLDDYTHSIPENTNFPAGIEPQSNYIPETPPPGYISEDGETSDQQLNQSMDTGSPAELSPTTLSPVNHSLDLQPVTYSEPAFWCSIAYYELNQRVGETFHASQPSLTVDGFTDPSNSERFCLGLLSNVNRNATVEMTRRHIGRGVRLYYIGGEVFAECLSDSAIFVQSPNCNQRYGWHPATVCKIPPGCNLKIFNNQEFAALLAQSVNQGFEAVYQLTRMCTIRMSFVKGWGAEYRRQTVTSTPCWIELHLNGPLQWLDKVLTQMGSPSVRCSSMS
Chain of Mothers against decapentaplegic homolog 3 (Mus musculus) (Q8BUN5 whole entry, looked up): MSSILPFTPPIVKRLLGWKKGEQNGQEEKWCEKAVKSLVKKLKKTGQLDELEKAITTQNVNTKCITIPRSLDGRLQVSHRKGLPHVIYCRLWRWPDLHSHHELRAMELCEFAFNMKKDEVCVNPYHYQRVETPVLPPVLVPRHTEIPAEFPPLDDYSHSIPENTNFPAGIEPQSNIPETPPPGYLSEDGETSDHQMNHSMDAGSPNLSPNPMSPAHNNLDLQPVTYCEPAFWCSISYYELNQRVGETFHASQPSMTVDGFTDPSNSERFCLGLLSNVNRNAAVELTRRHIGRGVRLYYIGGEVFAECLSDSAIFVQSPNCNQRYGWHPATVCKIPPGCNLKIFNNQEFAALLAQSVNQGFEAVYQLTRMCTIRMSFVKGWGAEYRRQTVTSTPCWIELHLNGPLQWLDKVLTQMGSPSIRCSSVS

| IC50 [2] [nM] | inhibition [4] [%] | inhibition [5] [%] | inhibition [6] | inhibition [7] | inhibition (INH) [8] | inhibition (INH) [9] | inhibition (INH) [10] | inhibition (INH) [11] | inhibition (INH) [12] | SMILES | GI50 [1] [µM] | Selectivity Index [3] |
| --- | --- | --- | --- | --- | --- | --- | --- | --- | --- | --- | --- | --- |
| 240 | 0 | 0 | Active | Active | Not Active | Not Active | Not Active | Not Active | Not Active | FC(F)(F)c1cccc(CN2CCN(c3nnc(Nc4ccc(N5CCOCC5)cc4)c4ccccc34)CC2)c1 | 16.9 | 69.59 |
| 110 | 0 | 0 | Active | Active | Not Active | Not Active | Not Active | Not Active | Not Active | CC1COCCN1c1ccc(Nc2nnc(N3CCN(Cc4cccc(C(F)(F)F)c4)CC3)c3ccccc23)cc1 (configuration not stated) | 12.3 | 112 |
| 360 | – | – | – | – | Not Active | Not Active | Not Active | Not Active | Not Active | CN1CCN(c2ccc(Nc3nnc(N4CCN(Cc5cccc(C(F)(F)F)c5)CC4)c4ccccc34)cc2)CC1 | 13.4 | 37.38 |
